In general, EC50 refers to the concentration at which the effect is half-maximal. Read a low EC50 as greater potency. A word on the GI50: it is the concentration at which growth is held to half of that of the control. A low value points to greater sensitivity of the cells.

Assay [1] in a line: Antileukemic activity against human AML03 cells after 24 hrs by annexin V/7-AAD staining-based flow cytometric analysis. Type of assay: functional, cell-based. Put shortly: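 Primary AML specimens from consenting donors, isolated by Ficoll-Paque gradient and sometimes cryopreserved. Cells were held 1 h in serum-free IMDM with 20% BIT 9500, LDL and β-mercaptoethanol before drug (DMSO stock diluted in PBS, ≤0.5% DMSO final). Exposure was 24 h over 0.5-10 μM. Annexin V/7-AAD double-negative cells, normalized to vehicle, gave the EC50. Run in triplicate.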
(In flow cytometry, cells or beads pass a laser one at a time.)

In assay [2] the test system is SNB-19. Put plainly: Cytotoxicity against human SNB19 cells after 48 hrs by SRB assay. The conditions noted are these: SNB-19, 48 h. It is filed as functional. In outline: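 NCI-60 five-dose screen at 10−8 to 10−4 M. Cells were plated at 5,000–40,000/well in RPMI 1640 with 5% FBS and 2 mM L-glutamine, then preincubated 24 h, and time-zero plates were TCA-fixed. Compound was added from DMSO stocks and exposed 48 h at 37 °C. Cells were TCA-fixed, SRB-stained, and read at 515 nm. LC50 is the concentration halving the cell population through cell death.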

Assay [3] in a line: Cytotoxicity against rat 9LSF cells at 10 uM after 48 hrs by colony formation assay relative to DMAPT. Type of assay: functional. In outline:
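9L-SF rat gliosarcoma cells in DMEM/F12 with 10% iron-supplemented calf serum were treated at 50% confluence for 48 h (0.3-20 μM; DMSO <0.1%, DMAPT in saline). Cells were rinsed, trypsinized, counted and seeded for colonies, with irradiated feeders when seeding was below 2,000 cells/cm2. Survival was normalized to control plating efficiency and compared with DMAPT at 10 μM. Treatments in triplicate.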

As to `C=C1C(=O)O[C@H]2[C@H]1CC/C(COC(=O)NCCCCNC(=O)OC/C1=C/CC[C@@]3(C)O[C@H]3[C@H]3OC(=O)C(=C)[C@@H]3CC1)=C\CC[C@@]1(C)O[C@@H]21`, the response in assay [1] was half-maximal at 7.3 µM (EC50). In other words, the single-digit micromolar range.

In assay [2], `C=C1C(=O)O[C@H]2[C@H]1CC/C(COC(=O)NCCCCCNC(=O)OC/C1=C/CC[C@@]3(C)O[C@H]3[C@H]3OC(=O)C(=C)[C@@H]3CC1)=C\CC[C@@]1(C)O[C@@H]21` displayed a GI50 of 3.97 µM. Besides, in assay [2] (read-out: LC50 (the source's name)), the CC50 was found to be 92.5 µM.

Molecule `C=C1C(=O)O[C@H]2[C@H]1CC/C(COC(=O)NCCCCCCCCNC(=O)OC/C1=C/CC[C@@]3(C)O[C@H]3[C@H]3OC(=O)C(=C)[C@@H]3CC1)=C\CC[C@@]1(C)O[C@@H]21` came in with a half-maximal effective concentration (EC50) in assay [1] of 2.9 µM. Besides, in assay [3], the “fold change (FC)” value came out at 303.

For the origin of these results see ChEMBL document CHEMBL3632581, “Dimers of Melampomagnolide B Exhibit Potent Anticancer Activity against Hematological and Solid Tumor Cells” (J Med Chem, 2015).
